Measured values published in ChEMBL document CHEMBL1144069, “Cytotoxic activities of hypocretenolides from Leontodon hispidus” (J Nat Prod, 1999).
The source made the active and inactive calls. The calls are words filed in the database; no cut-off is given here.

Tests used:
Type in all cases: functional, cell-based
[1] = system: A-431; assay: Cytotoxicity against human A431 cells at 0.25 to 2.0 uM after 24 hrs by [3H]thymidine incorporation assay
Procedure, shortened: (§1)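 Adherent tumor cells (100 µL at 1 × 10^6 cells/mL) were overlaid with 100 µL of medium containing compound in the 0.25–4.00 µM range (0.1% final DMSO). The medium control had no compound. Cells were incubated for 24, 48 or 72 h at 37 °C and 5% CO2, then pulsed 24 h with 3H-thymidine. They were harvested onto glass filters and counted by liquid scintillation. Three wells per point, on three separate days (n = 9). IC50 was taken graphically.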

[2] = system: SW872; assay: Cytotoxicity against human SW872 cells at 0.25 to 2.0 uM after 24 hrs by [3H]thymidine incorporation assay
Procedure, shortened: (§2)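 Adherent tumour cells at 1 × 10^6 cells/mL (100 µL per well) overlaid with an equal volume of medium carrying test substance across 0.25–4.00 µM. Medium-only controls. Incubated 24, 48 or 72 h at 37 °C, 5% CO2, then pulsed 24 h with 3H-thymidine and harvested onto glass filters for scintillation counting. Final DMSO 0.1%. Triplicate wells, three days (n = 9). IC50 read graphically from each experiment's dose curve.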

[3] = system: SW872; assay: Cytotoxicity against human SW872 cells at 0.25 to 2.0 uM after 48 hrs by [3H]thymidine incorporation assay; procedure, shortened: as §2
[4] = system: HEp-2; assay: Cytotoxicity against human HEP2 cells at 0.25 to 2.0 uM after 48 hrs by [3H]thymidine incorporation assay; procedure, shortened: as §1
[5] = system: SK-MEL-28; assay: Cytotoxicity against human SK MEL28 cells at 0.25 to 2.0 uM after 48 hrs by [3H]thymidine incorporation assay; procedure, shortened: as §1
[6] = system: MCF7; assay: Cytotoxicity against human MCF7 cells at 0.25 to 2.0 uM after 24 hrs by [3H]thymidine incorporation assay; procedure, shortened: as §1
[7] = system: HL-60; assay: Cytotoxicity against human HL-60 cells at 0.01 to 2.0 uM after 5 hrs by MTT assay
Procedure, shortened: (§3)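 Leukemic cells at 0.5 × 10^6 cells/mL in RPMI were exposed to 0.01–2.00 µM compound (0.1% final DMSO) at 37 °C and 5% CO2. Viability was measured as MTT formazan, dissolved in DMSO and read at 550 and 630 nm. Three wells per point, on three separate days (n = 9). IC50 was taken graphically from per-experiment dose curves.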

[8] = system: GTB; assay: Cytotoxicity against human GTB cells at 0.01 to 2.0 uM after 5 hrs by MTT assay; procedure, shortened: as §3
[9] = system: MCF7; assay: Cytotoxicity against human MCF7 cells at 0.25 to 2.0 uM after 48 hrs by [3H]thymidine incorporation assay; procedure, shortened: as §1
[10] = system: SW872; assay: Cytotoxicity against human SW872 cells at 0.25 to 2.0 uM after 72 hrs by [3H]thymidine incorporation assay; procedure, shortened: as §2
[11] = system: A-431; assay: Cytotoxicity against human A431 cells at 0.25 to 2.0 uM after 72 hrs by [3H]thymidine incorporation assay; procedure, shortened: as §1
[12] = system: SK37; assay: Cytotoxicity against human SK37 cells at 0.25 to 2.0 uM after 24 hrs by [3H]thymidine incorporation assay; procedure, shortened: as §1
[13] = system: A-431; assay: Cytotoxicity against human A431 cells at 0.25 to 2.0 uM after 48 hrs by [3H]thymidine incorporation assay; procedure, shortened: as §1
[14] = system: ZR-75-1; assay: Cytotoxicity against human ZR-75-1 cells at 0.25 to 2.0 uM after 24 hrs by [3H]thymidine incorporation assay; procedure, shortened: as §2
[15] = system: OVCAR-3; assay: Cytotoxicity against human OVCAR-3 cells at 0.25 to 2.0 uM after 48 hrs by [3H]thymidine incorporation assay; procedure, shortened: as §1
[16] = system: OVCAR-3; assay: Cytotoxicity against human OVCAR-3 cells at 0.25 to 2.0 uM after 72 hrs by [3H]thymidine incorporation assay; procedure, shortened: as §1
[17] = system: OVCAR-3; assay: Cytotoxicity against human OVCAR-3 cells at 0.25 to 2.0 uM after 24 hrs by [3H]thymidine incorporation assay; procedure, shortened: as §1
[18] = system: HEp-2; assay: Cytotoxicity against human HEP2 cells at 0.25 to 2.0 uM after 24 hrs by [3H]thymidine incorporation assay; procedure, shortened: as §1
[19] = system: ZR-75-1; assay: Cytotoxicity against human ZR-75-1 cells at 0.25 to 2.0 uM after 48 hrs by [3H]thymidine incorporation assay; procedure, shortened: as §2
[20] = system: SK37; assay: Cytotoxicity against human SK37 cells at 0.25 to 2.0 uM after 48 hrs by [3H]thymidine incorporation assay; procedure, shortened: as §1
[21] = system: ZR-75-1; assay: Cytotoxicity against human ZR-75-1 cells at 0.25 to 2.0 uM after 72 hrs by [3H]thymidine incorporation assay; procedure, shortened: as §2
[22] = system: SK-MEL-28; assay: Cytotoxicity against human SK MEL28 cells at 0.25 to 2.0 uM after 72 hrs by [3H]thymidine incorporation assay; procedure, shortened: as §1
[23] = system: HEp-2; assay: Cytotoxicity against human HEP2 cells at 0.25 to 2.0 uM after 72 hrs by [3H]thymidine incorporation assay; procedure, shortened: as §1
[24] = system: SK-MEL-28; assay: Cytotoxicity against human SK MEL28 cells at 0.25 to 2.0 uM after 24 hrs by [3H]thymidine incorporation assay; procedure, shortened: as §1
[25] = system: SK37; assay: Cytotoxicity against human SK37 cells at 0.25 to 2.0 uM after 72 hrs by [3H]thymidine incorporation assay; procedure, shortened: as §1
[26] = system: MCF7; assay: Cytotoxicity against human MCF7 cells at 0.25 to 2.0 uM after 72 hrs by [3H]thymidine incorporation assay; procedure, shortened: as §1
[27] = system: A-431; assay: Cytotoxicity against human A431 cells after 48 hrs by [3H]thymidine incorporation assay; procedure, shortened: as §1
[28] = system: SW872; assay: Cytotoxicity against human SW872 cells after 72 hrs by [3H]thymidine incorporation assay; procedure, shortened: as §2
[29] = system: ZR-75-1; assay: Cytotoxicity against human ZR-75-1 cells after 24 hrs by [3H]thymidine incorporation assay; procedure, shortened: as §2
[30] = system: OVCAR-3; assay: Cytotoxicity against human OVCAR-3 cells after 24 hrs by [3H]thymidine incorporation assay; procedure, shortened: as §1
[31] = system: A-431; assay: Cytotoxicity against human A431 cells after 24 hrs by [3H]thymidine incorporation assay; procedure, shortened: as §1
[32] = system: OVCAR-3; assay: Cytotoxicity against human OVCAR-3 cells after 72 hrs by [3H]thymidine incorporation assay; procedure, shortened: as §1
[33] = system: ZR-75-1; assay: Cytotoxicity against human ZR-75-1 cells after 72 hrs by [3H]thymidine incorporation assay; procedure, shortened: as §2
[34] = system: A-431; assay: Cytotoxicity against human A431 cells after 72 hrs by [3H]thymidine incorporation assay; procedure, shortened: as §1
[35] = Cytotoxicity against human SK37 cells after 48 hrs by [3H]thymidine incorporation assay; procedure, shortened: as §1
[36] = Cytotoxicity against human SK37 cells after 24 hrs by [3H]thymidine incorporation assay; procedure, shortened: as §1
[37] = system: HEp-2; assay: Cytotoxicity against human HEP2 cells after 24 hrs by [3H]thymidine incorporation assay; procedure, shortened: as §1
[38] = Cytotoxicity against human SK MEL28 cells after 72 hrs by [3H]thymidine incorporation assay; settings: SK-MEL-28; procedure, shortened: as §1
[39] = system: MCF7; assay: Cytotoxicity against human MCF7 cells after 48 hrs by [3H]thymidine incorporation assay; procedure, shortened: as §1
[40] = system: HL-60; assay: Cytotoxicity against human HL-60 cells after 5 hrs by MTT assay; settings: HL-60, 5 h; procedure, shortened: as §3
[41] = system: ZR-75-1; assay: Cytotoxicity against human ZR-75-1 cells after 48 hrs by [3H]thymidine incorporation assay; procedure, shortened: as §2
[42] = system: HEp-2; assay: Cytotoxicity against human HEP2 cells after 72 hrs by [3H]thymidine incorporation assay; procedure, shortened: as §1
[43] = system: MCF7; assay: Cytotoxicity against human MCF7 cells after 72 hrs by [3H]thymidine incorporation assay; procedure, shortened: as §1
[44] = system: MCF7; assay: Cytotoxicity against human MCF7 cells after 24 hrs by [3H]thymidine incorporation assay; procedure, shortened: as §1
[45] = system: SW872; assay: Cytotoxicity against human SW872 cells after 24 hrs by [3H]thymidine incorporation assay; procedure, shortened: as §1
[46] = Cytotoxicity against human SK37 cells after 72 hrs by [3H]thymidine incorporation assay; procedure, shortened: as §1
[47] = Cytotoxicity against human SK MEL28 cells after 48 hrs by [3H]thymidine incorporation assay; settings: SK-MEL-28; procedure, shortened: as §1
[48] = Cytotoxicity against human SK MEL28 cells after 24 hrs by [3H]thymidine incorporation assay; settings: SK-MEL-28; procedure, shortened: as §1
[49] = system: OVCAR-3; assay: Cytotoxicity against human OVCAR-3 cells after 48 hrs by [3H]thymidine incorporation assay; procedure, shortened: as §1
[50] = system: HEp-2; assay: Cytotoxicity against human HEP2 cells after 48 hrs by [3H]thymidine incorporation assay; procedure, shortened: as §1
[51] = system: SW872; assay: Cytotoxicity against human SW872 cells after 48 hrs by [3H]thymidine incorporation assay; procedure, shortened: as §1
[52] = Cytotoxicity against human GTB cells after 5 hrs by MTT assay; procedure, shortened: as §3

C=C1C(=O)O[C@]23C[C@H]1CCC(CO[C@H]1O[C@@H](CO)[C@H](O)[C@@H](O)[C@@H]1O)=C2C(=O)C=C3C
Activity [1]: inactive | Activity [2]: inactive | Activity [3]: inactive | Activity [4]: inactive | Activity [5]: inactive | Activity [6]: inactive | Activity [7]: inactive | Activity [8]: inactive | Activity [9]: inactive | Activity [10]: inactive | Activity [11]: inactive | Activity [12]: inactive | Activity [13]: inactive | Activity [14]: inactive | Activity [15]: inactive | Activity [16]: inactive | Activity [17]: inactive | Activity [18]: inactive | Activity [19]: inactive | Activity [20]: inactive | Activity [21]: inactive | Activity [22]: inactive | Activity [23]: inactive | Activity [24]: inactive | Activity [25]: inactive | Activity [26]: inactive

C=C1C(=O)O[C@]23C[C@H]1CCC(CO)=C2C(=O)C=C3C
IC50 [27]: 1300 nM | IC50 [28]: 2800 nM | IC50 [29]: 600 nM | IC50 [30]: 1900 nM | IC50 [31]: 1500 nM | IC50 [32]: 1800 nM | IC50 [33]: 1000 nM | IC50 [34]: 900 nM | IC50 [35]: 2400 nM | IC50 [36]: 3200 nM | IC50 [37]: 1500 nM | IC50 [38]: 1200 nM | IC50 [39]: 700 nM | IC50 [40]: 260 nM | IC50 [41]: 900 nM | IC50 [42]: 1100 nM | IC50 [43]: 1000 nM | IC50 [44]: 800 nM | IC50 [45]: 3100 nM | IC50 [46]: 1800 nM | IC50 [47]: 2600 nM | IC50 [48]: 2800 nM | IC50 [49]: 2100 nM | IC50 [50]: 1300 nM | IC50 [51]: 2200 nM | IC50 [52]: 260 nM
